According to PubChem BioAssay AID2152 (The Scripps Research Institute Molecular Screening Center, 2009):
About 25 (1%) of roughly 2,300 compounds were called active. The list comes from a sample in which actives are over-represented; it also holds similar structures and randomly drawn compounds. Unmarked numbers belong to inactive results.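 The calls were made as follows: active = mean inhibition over three replicate wells above the hit threshold derived in the earlier primary screen (cut at about 45% in these data); inactive = the rest.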

System: Hepatitis C virus core protein (core106 dimerization)
Assay: inhibitors of HCV core protein dimerization, confirmation, biochemical, TR-FRET, triplicate (AID 2152);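 also: 0% = DMSO wells and 100% = unlabelled core106 competitor control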
Details: TR-FRET GST-/Flag-core106 dimerization, HTRF; at 5 µM; hits give high values
Procedure, shortened: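 Test system: GST- and Flag-tagged HCV core106 peptides, dimerization via antibody TR-FRET | Medium: HEPES/KF buffer, pH 7.45 | Also added: Eu(K)-anti-GST plus XL665-anti-FLAG antibodies | Times: 4 h incubation, 22.5 °C | Signal: TR-FRET, excitation 340 nm, emission 671 and 617 nm | Evaluation: Percent inhibition from emission ratio | Replication: Triplicate wells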

Compound	inhibition
Cc1ccccc1-n1c(CNc2ccccc2)nc2ccccc2c1=O	-1.12%
O=C1NC(=O)N(Cc2ccc(F)cc2)C(=O)/C1=C\c1ccc(N2CCCC2)cc1	4.49%
Cn1cccc1/C=C1/C(=O)NC(=S)N(Cc2ccc(F)cc2)C1=O	64.5% (active)
CCN1C(=O)/C(=C/c2ccc3c(c2)CCN3CCCCl)C(=O)NC1=S	15.4%
CCOc1cccc(N2C(=O)/C(=C/c3ccco3)C(=O)NC2=S)c1	10.6%
COC(=O)[C@@H]1[C@@H](C(=O)OC)C2(c3ccccc3-c3ccccc32)N(c2ccc(Cl)cc2)N1C#N	8.69%
CN1C(=O)/C(=C/c2cccn2-c2ccc3ccccc3c2)C(=O)NC1=S	9.68%
Cc1ccc(N2C(=O)/C(=C/c3ccc(CN(CCC#N)S(C)(=O)=O)o3)C(=O)NC2=S)cc1C	-8.42%
COc1ccccc1C(=O)Nc1ccc2c(c1)CC1(C(=O)N(C)C(=O)N(C)C1=O)C1CCCN21 (stereo not given)	7.78%
Cc1ccccc1N1C(=O)/C(=C/c2ccco2)C(=O)NC1=S	66.3% (active)
